Test results published in ChEMBL document CHEMBL1148594, “Novel 4-oxo-1,4-dihydroquinoline-3-carboxamide derivatives as new CB2 cannabinoid receptors agonists: synthesis, pharmacological properties and molecular modeling” (J Med Chem, 2006).

Assays:
Cannabinoid receptor 2 [1] = target: T1, Cannabinoid receptor 2 (Homo sapiens, UniProt P34972); test: Displacement of [3H]CP-55940 from human CB2 receptor
Cannabinoid receptor 2 [2] = target: T1, Cannabinoid receptor 2; test: Effect on human CB2 receptor stimulation by [35S]GTP-gamma-S binding at 10 uM (basal value set at 100%); format: functional
Procedure, shortened: (§1)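 CHO-hCB2 membranes (40 µg) at 30 °C for 1 h in pH 7.4 Tris/MgCl2/EDTA/100 mM NaCl/0.1% BSA with 20 µM GDP. Started by 0.05 nM [35S]-GTPγS (final). Nonspecific binding with 100 µM Gpp(NH)p. Stopped with ice-cold buffer, filtered on GF/B, counted. EC50 by nonlinear regression. Single-point tests at 10 µM, three experiments in duplicate, one-way ANOVA with Dunnett test.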

Cannabinoid receptor 2 [3] = target: T1, Cannabinoid receptor 2; test: Displacement of [3H]CP-55940 from human CB2 receptor at 10 uM
Procedure, shortened: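 Single-concentration screen at 10 µM on CHO-hCB2 membranes (40 µg) against 1 nM [3H]-CP-55,940, 1 h at 30 °C, pH 7.4 Tris/MgCl2/EDTA/0.5% BSA. HU-210 10 µM defines nonspecific binding. Filtered, counted, reported as percent specific radioligand displacement. At least four experiments in duplicate, mean ± SEM.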

Cannabinoid receptor 1 [4] = target: T2, Cannabinoid receptor 1 (Homo sapiens, UniProt P21554)
Cannabinoid receptor 1 [5] = target: T2, Cannabinoid receptor 1; test: Displacement of [3H]SR-141716A from human CB1 receptor at 10 uM
Procedure, shortened: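 Single-concentration screen at 10 µM on membranes of CHO cells stably expressing human CB1 (40 µg) against 1 nM [3H]-SR-141716A, 1 h at 30 °C, pH 7.4 Tris/MgCl2/EDTA/0.5% BSA. HU-210 10 µM for nonspecific binding. Reported as percent displacement. At least four experiments in duplicate.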

[6] = target: Cannabinoid receptor (Homo sapiens) (UniProt P34972+P21554); test: Selectivity ratio of human CB2 receptor versus human CB1 receptor in human; format: protein assay
Procedure, shortened: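 Ratio of Ki values from [3H]-SR-141716A (hCB1) and [3H]-CP-55,940 (hCB2) competition binding on CHO cell membranes. Ki from IC50 by Cheng-Prusoff, given only when Ki was obtained at both receptors.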

Cannabinoid receptor 2 [7] = target: T1, Cannabinoid receptor 2; test: Effect on [35S]GTP-gamma-S binding to human CB2 receptor; format: functional; procedure, shortened: as §1

T1 sequence (P34972 whole entry): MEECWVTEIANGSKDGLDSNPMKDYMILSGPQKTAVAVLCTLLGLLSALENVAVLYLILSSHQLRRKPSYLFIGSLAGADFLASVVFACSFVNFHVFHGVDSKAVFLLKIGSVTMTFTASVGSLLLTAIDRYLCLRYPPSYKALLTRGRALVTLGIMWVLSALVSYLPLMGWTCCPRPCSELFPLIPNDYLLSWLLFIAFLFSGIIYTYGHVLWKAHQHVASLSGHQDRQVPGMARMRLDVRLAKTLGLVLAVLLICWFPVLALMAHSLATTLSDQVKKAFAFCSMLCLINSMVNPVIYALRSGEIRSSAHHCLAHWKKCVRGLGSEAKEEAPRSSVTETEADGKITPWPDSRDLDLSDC
Sequence of Cannabinoid receptor (Homo sapiens) (P21554 whole entry, looked up): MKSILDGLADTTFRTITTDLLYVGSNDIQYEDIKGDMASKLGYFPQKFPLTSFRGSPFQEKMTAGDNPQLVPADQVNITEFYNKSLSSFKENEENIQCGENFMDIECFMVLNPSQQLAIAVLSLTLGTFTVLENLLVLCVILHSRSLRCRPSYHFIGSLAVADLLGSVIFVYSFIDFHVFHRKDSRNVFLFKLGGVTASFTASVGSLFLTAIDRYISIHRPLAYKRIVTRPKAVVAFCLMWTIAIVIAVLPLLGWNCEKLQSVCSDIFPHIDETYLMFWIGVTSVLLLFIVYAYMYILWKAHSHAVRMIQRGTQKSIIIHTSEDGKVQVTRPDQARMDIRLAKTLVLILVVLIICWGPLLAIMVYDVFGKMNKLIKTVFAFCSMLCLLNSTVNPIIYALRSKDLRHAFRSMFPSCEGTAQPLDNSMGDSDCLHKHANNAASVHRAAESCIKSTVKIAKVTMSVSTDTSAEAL
Sequence of Cannabinoid receptor (Homo sapiens) (P34972 whole entry, looked up): as the sequence (P34972 whole entry) above
T2 sequence (P21554 whole entry): as the sequence (P21554 whole entry, looked up) above

SMILES | Ki (Cannabinoid receptor 2 [1]) | Activity (Cannabinoid receptor 2 [2]) | Activity (Cannabinoid receptor 2 [3]) | Ki (Cannabinoid receptor 1 [4]) | Activity (Cannabinoid receptor 1 [5]) | Selectivity ratio [6] | EC50 (Cannabinoid receptor 2 [7]) | Emax (Cannabinoid receptor 2 [7])
CCCCCn1cc(C(=O)NC2C3CC4CC(C3)CC2C4)c(=O)c2ccccc21 (stereo not given) | 13.4 nM | 130% | 104% | 1920 nM | 37.8% | 143 | 24.8 nM | 126%
CCCCCCn1cc(C(=O)Nc2ccc(OC)cc2)c(=O)c2ccccc21 | – | – | 28.2% | – | < 10% | – | – | –
CCCCCCn1cc(C(=O)NCc2ccccc2)c(=O)c2ccccc21 | – | – | 54.6% | – | 37.4% | – | – | –
CCCCCn1cc(C(=O)N[C@H](C)c2cccc3ccccc23)c(=O)c2ccccc21 | 125 nM | 119% | – | – | – | – | – | –
CCCCCn1cc(C(=O)NCCCc2ccccc2)c(=O)c2ccccc21 | > 1000 nM | 134% | 85.5% | – | 32.8% | – | – | –
CCCCCn1cc(C(=O)NC(C)c2ccc3ccccc3c2)c(=O)c2ccccc21 (racemic) | > 1000 nM | 122% | 82.9% | – | < 10% | – | – | –
CCCCCn1cc(C(=O)N2CCOCC2)c(=O)c2ccccc21 | – | – | 36.5% | – | < 10% | – | – | –
CCCCn1cc(C(=O)Nc2cccc3ccccc23)c(=O)c2ccccc21 | 455 nM | 132% | 85.4% | – | 45.3% | – | – | –
CCCCCn1cc(C(=O)Nc2ccc3ccccc3c2)c(=O)c2ccccc21 | – | – | 63.9% | – | < 10% | – | – | –
CCCCCn1cc(C(=O)NCCc2ccc3c(c2)OCO3)c(=O)c2ccccc21 | 426 nM | 136% | 88.7% | – | 43.6% | – | – | –
CCCCn1cc(C(=O)NCc2ccccc2)c(=O)c2ccccc21 | – | – | 44.9% | – | 33.6% | – | – | –
CCCCCCC(C)(C)c1ccc([C@@H]2C[C@H](O)CC[C@H]2CCCO)c(O)c1 | – | 146% | – | – | – | – | – | 146%
CCCCCn1cc(C(=O)N[C@@H](C)c2cccc3ccccc23)c(=O)c2ccccc21 | > 1000 nM | – | – | – | – | – | – | –
CCCCCn1cc(C(=O)NC2CCCc3ccccc32)c(=O)c2ccccc21 (racemic) | 60.2 nM | 123% | 96.5% | 1050 nM | 79.7% | 17 | 157 nM | 124%
CCCCCCn1cc(C(=O)Nc2cccc3ccccc23)c(=O)c2ccccc21 | 844 nM | 124% | 80% | – | 53.3% | – | – | –
CCCCCn1cc(C(=O)NC23CC4CC(CC(C4)C2)C3)c(=O)c2ccccc21 | 16.4 nM | 126% | 104% | – | 59% | – | – | –
CCCCCn1cc(C(=O)Nc2cccc3ccccc23)c(=O)c2ccccc21 | 371 nM | 124% | 90.6% | 4080 nM | 65.9% | 11 | – | –
CCCCCn1cc(C(=O)N[C@H](C)c2ccc3ccccc3c2)c(=O)c2ccccc21 | 584 nM | 122% | – | – | – | – | – | –
CCCCCn1cc(C(=O)N[C@@H](C)c2ccccc2)c(=O)c2ccccc21 | 784 nM | – | – | – | – | – | – | –

SMILES | Ki (Cannabinoid receptor 2 [1]) | Activity (Cannabinoid receptor 2 [2]) | Activity (Cannabinoid receptor 2 [3]) | Ki (Cannabinoid receptor 1 [4]) | Activity (Cannabinoid receptor 1 [5]) | Selectivity ratio [6] | EC50 (Cannabinoid receptor 2 [7]) | Emax (Cannabinoid receptor 2 [7])
CCCCCn1cc(C(=O)Nc2ccc(OC)cc2)c(=O)c2ccccc21 | – | – | 60.1% | – | < 20% | – | – | –
CCCCCn1cc(C(=O)NCc2ccc(OC)cc2)c(=O)c2ccccc21 | – | – | 51.7% | – | < 10% | – | – | –
CCCCn1cc(C(=O)Nc2ccc(OC)cc2)c(=O)c2ccccc21 | – | – | 50.5% | – | < 20% | – | – | –
CCCCCn1cc(C(=O)Nc2ccc(C#N)cc2)c(=O)c2ccccc21 | 772 nM | 133% | 79.4% | – | 49.6% | – | – | –
Cc1ccc(Cn2nc(C(=O)NC3C4(C)CCC(C4)C3(C)C)cc2-c2ccc(Cl)c(C)c2)cc1 (stereo not given) | – | 21.6% | – | – | – | – | – | 21.6%
CCCC(C)(C)c1ccc2c(c1)OC(C)(C)[C@@H]1CC=C(C)C[C@@H]21 | 20.3 nM | 148% | – | – | – | – | 146 nM | 149%
CCCCCn1cc(C(=O)Nc2ccc(-c3ccccc3)cc2)c(=O)c2ccccc21 | – | – | < 20% | – | < 20% | – | – | –
CCCCCn1cc(C(=O)N[C@@H](C)c2ccc3ccccc3c2)c(=O)c2ccccc21 | > 5000 nM | – | – | – | – | – | – | –
CCCCCn1cc(C(=O)NCCc2ccccc2)c(=O)c2ccccc21 | 201 nM | 136% | 98.2% | – | 64.8% | – | – | –
CCCCCn1cc(C(=O)O)c(=O)c2ccccc21 | – | – | < 15% | – | < 20% | – | – | –
CCCCCn1cc(C(=O)Nc2ccc(Cl)c(Cl)c2)c(=O)c2ccccc21 | > 1000 nM | 116% | 68.1% | – | < 10% | – | – | –
CCCCCn1cc(C(=O)NC23CC4CC(C)(CC(C)(C4)C2)C3)c(=O)c2ccccc21 | 15.8 nM | 131% | 95.6% | – | 54.6% | – | 14.1 nM | 124%
CCCCCn1cc(C(=O)NC(C)c2ccccc2)c(=O)c2ccccc21 (racemic) | 70.8 nM | 130% | 101% | – | 68.3% | – | – | –
CCCCCn1cc(C(=O)NCc2ccccc2)c(=O)c2ccccc21 | > 1000 nM | 129% | 66.7% | – | 50.5% | – | – | –
CCCCCn1cc(C(=O)NC(C)c2cccc3ccccc23)c(=O)c2ccccc21 (racemic) | 174 nM | 117% | 98.9% | – | 35.5% | – | – | –
CC12CC3CC(C)(C1)CC(NC(=O)c1cn(Cc4ccccc4)c4ccccc4c1=O)(C3)C2 | 664 nM | 121% | 86.3% | – | 32.5% | – | – | –
CCCCCCC(C)(C)c1cc(O)c2c(c1)OC(C)(C)[C@@H]1CC=C(CO)C[C@@H]21 | – | 135% | – | – | – | – | – | 135%
CCCCCn1cc(C(=O)N[C@H](C)c2ccccc2)c(=O)c2ccccc21 | 37.1 nM | 124% | – | 1150 nM | – | 31 | 16.8 nM | 129%
Cc1c(C(=O)c2cccc3ccccc23)c2cccc3c2n1[C@H](CN1CCOCC1)CO3 | – | 128% | – | – | – | – | – | 126%
